Activity calls are given as the source filed them. The calls are words filed in the database; no cut-off is given here.
How the values were obtained:
Rattus norvegicus [1] = experiment: Analgesic activity in Sprague-Dawley rat assessed as reduction in chronic constriction injury induced hyperalgesic neuropathic pain on ligated side at 100 mg/kg/day administered via oral gavage measured upto 8 days relative to vehicle-treated control; assay type: functional, organism-based
How it was run: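 Male Sprague–Dawley rats (200–250 g; n = 10–15 per group) received sciatic nerve constriction with four loose 4.0 chromic gut ligatures spaced 1 mm apart. Testing began 10 days after surgery. Dosing was daily by oral gavage, given 1 h before testing on test days. Hind-paw withdrawal latency to a plantar thermal stimulus (Hargreaves) was read to 0.1 s, with normal response within 15 s. Difference score was nonligated minus ligated latency. Sessions were twice weekly, and groups were compared by t-test versus control.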

Plasma [2] = experiment: Prodrug conversion in mouse plasma assessed as 4-Carboxy-alpha-[3-(hydroxyamino)-3-oxopropyl]-benzenepropanoic acid formation at 10 uM measured upto 60 mins by LC-MS/MS analysis; assay type: ADME, cell-free; conditions: 1 h
How it was run: (§1)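 Compounds at 10 μM spiked into mouse plasma and shaken at 37 °C. Triplicate aliquots taken at 0 and 60 min and quenched with 2 volumes of ice-cold acetonitrile containing losartan 5 μM as internal standard. Centrifuged and supernatant diluted with water. Parent loss and metabolites identified by LC–ESI-TOF on C18 using a formic acid/acetonitrile gradient and extracted-ion chromatograms.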

[3] = biological target: Glutamate carboxypeptidase 2 (Homo sapiens, UniProt Q04609); experiment: Inhibition of recombinant human glutamate carboxypeptidase 2 (44 to 750 residues) overexpressed in Drosophila Schneider S2 cells using [3H]-NAAG/NAAG as substrate preincubated for 15 mins followed by substrate addition measured after 20 mins by liquid scintillation counting method
Sequence of Glutamate carboxypeptidase 2 (Q04609 whole entry, the tested form may be a part): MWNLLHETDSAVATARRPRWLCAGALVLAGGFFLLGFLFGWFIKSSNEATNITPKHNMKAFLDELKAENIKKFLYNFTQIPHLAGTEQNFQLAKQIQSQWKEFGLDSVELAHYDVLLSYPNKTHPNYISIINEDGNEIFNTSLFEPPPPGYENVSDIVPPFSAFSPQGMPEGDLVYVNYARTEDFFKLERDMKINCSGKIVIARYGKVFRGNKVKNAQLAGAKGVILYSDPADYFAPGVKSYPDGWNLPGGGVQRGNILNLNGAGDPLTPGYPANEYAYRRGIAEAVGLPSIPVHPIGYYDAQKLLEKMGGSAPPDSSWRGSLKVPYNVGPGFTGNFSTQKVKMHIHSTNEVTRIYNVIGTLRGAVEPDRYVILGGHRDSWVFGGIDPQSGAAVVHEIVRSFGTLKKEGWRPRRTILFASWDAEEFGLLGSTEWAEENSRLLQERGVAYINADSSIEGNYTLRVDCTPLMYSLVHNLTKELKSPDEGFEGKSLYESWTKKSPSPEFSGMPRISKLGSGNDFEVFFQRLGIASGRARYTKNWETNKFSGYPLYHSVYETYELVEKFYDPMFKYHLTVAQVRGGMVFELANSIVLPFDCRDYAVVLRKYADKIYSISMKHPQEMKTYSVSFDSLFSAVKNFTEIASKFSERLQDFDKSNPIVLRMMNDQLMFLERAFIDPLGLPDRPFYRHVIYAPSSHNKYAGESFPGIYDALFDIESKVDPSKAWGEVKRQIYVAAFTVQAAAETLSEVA
How it was run: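 Radioenzymatic assay. rhGCPII (30 ng/mL) preincubated with inhibitor at varying concentrations for 15 min at 37 °C in 20 mM Tris, 150 mM NaCl, pH 8.0. Started with 0.31 μM NAAG plus 15 nM 3H-NAAG and run 20 min. Stopped with phosphate/EDTA/β-mercaptoethanol, pH 7.4. Released glutamate separated by ion exchange and counted by scintillation. IC50 obtained from inhibition curves.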

Plasma [4] = experiment: Prodrug conversion in CD1 mouse plasma assessed as 4-Carboxy-alpha-[3-(hydroxyamino)-3-oxopropyl]-benzenepropanoic acid formation at 10 mg/kg equiv of 4-Carboxy-alpha-[3-(hydroxyamino)-3-oxopropyl]-benzenepropanoic acid after 30 mins by LC-MS/MS analysis relative to 4-Carboxy-alpha-[3-(hydroxyamino)-3-oxopropyl]-benzenepropanoic acid alone; assay type: ADME, organism-based; conditions: in vivo, 0.5 h
How it was run: (§2)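 Male CD-1 mice (25–30 g) given a single oral dose equivalent to 10 mg/kg of parent, in 50 mM HEPES-buffered saline at pH 7.4. Killed by pentobarbital at 30 min and blood taken by cardiac puncture into heparin. Plasma stored at −80 °C, then assayed for parent by LC-MS/MS on C18 with a formic acid/acetonitrile gradient. Mean ± SEM, n = 3.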

Plasma [5] = experiment: Metabolic stability in mouse plasma at 10 uM measured upto 60 mins by LC-MS/MS analysis; assay type: ADME, cell-free; conditions: 1 h; how it was run: as §1
Plasma [6] = experiment: Drug metabolism in mouse plasma assessed as 2-(4-(ethoxycarbonyl)benzyl)-5-(hydroxyamino)-5-oxopentanoic acid formation at 10 uM measured after 60 mins by LC-MS/MS analysis; assay type: ADME, cell-free; conditions: 1 h; how it was run: as §1
Plasma [7] = experiment: Prodrug conversion in CD1 mouse plasma assessed as 4-Carboxy-alpha-[3-(hydroxyamino)-3-oxopropyl]-benzenepropanoic acid formation at 10 mg/kg equiv of 4-Carboxy-alpha-[3-(hydroxyamino)-3-oxopropyl]-benzenepropanoic acid after 30 mins by LC-MS/MS analysis; assay type: ADME, organism-based; conditions: in vivo, 0.5 h; how it was run: as §2
Rattus norvegicus [8] = experiment: Analgesic activity in Sprague-Dawley rat assessed as reduction in chronic constriction injury induced hyperalgesic neuropathic pain on ligated side at 4.6 mg/kg/day administered via oral gavage measured upto 8 days relative to vehicle-treated control; assay type: functional, organism-based
How it was run: (§3)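 Male Sprague–Dawley rats (200–250 g; n = 10–15 per group) with sciatic nerve loosely ligated (four 4.0 chromic gut ligatures, 1 mm apart). Testing began 10 days post-surgery. Plantar thermal stimulus (Hargreaves) applied to the hind paw, withdrawal latency read to 0.1 s. Dosed daily by oral gavage, and 1 h before each test session. Two sessions per week; compared with vehicle by Student's t-test.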

Rattus norvegicus [9] = experiment: Effect on response latency to thermal stimulus in Sprague-Dawley rat at 4.6 mg/kg administered via oral gavage relative to vehicle-treated control; assay type: organism-based; conditions: in vivo; how it was run: as §3
[10] = Prodrug conversion in Tris/NaCl buffer assessed as 4-Carboxy-alpha-[3-(hydroxyamino)-3-oxopropyl]-benzenepropanoic acid formation at pH 8
How it was run: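 Stability tested under the enzyme assay conditions: 30 min in aqueous buffer (20 mM Tris, 150 mM NaCl), pH 8.0.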

NCC1(CC(=O)O)CCCCC1
Activity (Rattus norvegicus [1]): Active

CC(=O)Oc1ccc(CONC(=O)CCC(Cc2ccc(C(=O)OCOC(=O)OC(C)C)cc2)C(=O)O)cc1 (centres undefined)
Drug metabolism (Plasma [2]): Metabolite_Detected | IC50 [3]: > 5 µM | fold change (FC) (Plasma [4]): 4

O=C(CCC(Cc1ccc(C(=O)O)cc1)C(=O)O)NO (centres undefined)
Stability (Plasma [5]): Stable | IC50 [3]: 0.04 µM

CCOC(=O)c1ccc(CC(CCC(=O)NOCc2ccc(OC(C)=O)cc2)C(=O)O)cc1 (centres undefined)
Drug metabolism (Plasma [2]): Metabolite_Notdetected | Drug metabolism (Plasma [6]): Metabolite_Detected | Drug metabolism (Plasma [7]): Metabolite_Notdetected | IC50 [3]: > 5 µM

CC(=O)ONC(=O)CCC(Cc1ccc(C(=O)O)cc1)C(=O)O (centres undefined)
IC50 [3]: > 5 µM

CC(=O)Oc1ccc(CONC(=O)CCC(Cc2ccc(C(=O)O)cc2)C(=O)O)cc1 (centres undefined)
Activity (Rattus norvegicus [8]): Active | Activity (Rattus norvegicus [9]): Non-Toxic | Drug metabolism (Plasma [2]): Metabolite_Detected | IC50 [3]: > 5 µM | fold change (FC) (Plasma [4]): 5

CCOC(=O)c1ccc(CC(CCC(=O)NOCc2ccc(OC(C)=O)cc2)C(=O)OCC)cc1 (centres undefined)
Drug metabolism (Plasma [7]): Metabolite_Notdetected | IC50 [3]: > 5 µM

Cc1oc(=O)oc1CONC(=O)CCC(Cc1ccc(C(=O)O)cc1)C(=O)O (centres undefined)
Drug metabolism [10]: Metabolite detected

Source: ChEMBL document CHEMBL4017492, “Discovery of a para-Acetoxy-benzyl Ester Prodrug of a Hydroxamate-Based Glutamate Carboxypeptidase II Inhibitor as Oral Therapy for Neuropathic Pain” (J Med Chem, 2017)
